A selection: hits, their analogues and other compounds. The true share with any hit is near 4%.
KCNQ1 act: potentiators or activators of KCNQ1 channel, primary screen, cell-based, thallium flux, high-throughput; AID 2648, 2010; CHO-K1 KCNQ1, thallium flux FluxOR fluorescence; hits give high values; 0.35% of 310,000 active; B-score at 10 µM;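 active means fluorescence ratio B-score, a plate-corrected score, at least three library SD, with initial intensity B-score within 5 SD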
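System: CHO-K1 cells stably expressing KCNQ1 / Medium: assay buffer for compound exposure, DMSO matched across wells / Reagent: thallium- and potassium-containing depolarizing buffer / Compound: one concentration, matched DMSO / Incubation: 20 min compound pretreatment at room temperature / Measured by: kinetic FluxOR fluorescence, 10 s baseline plus 110 s post-stimulus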
KCNK9 block: KCNK9 potassium channel inhibitors, primary screen, HEK293 cells, thallium flux. B-score at 10 µM. 1.2% of 310,000 active. Potassium channel subfamily K member 9 (Homo sapiens), Q9NPC2. FluxOR thallium flux fluorescence; hits give low values;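 active means ratio B-score over 3 SD below the library mean, with starting fluorescence within 5 SD of its mean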;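 further: negative B-score means less thallium flux so channel inhibition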
PHOSPHO1 inh: PubChem AID 1565. Phosphoethanolamine/phosphocholine phosphatase (Homo sapiens), Q8TCT1. recombinant PHOSPHO1, absorbance phosphatase assay. inhibition, % at 13.3 µM. 1.1% of 290,000 active; in the data active means inhibition above about 60%
Target sequence (Q8TCT1 whole entry, looked up): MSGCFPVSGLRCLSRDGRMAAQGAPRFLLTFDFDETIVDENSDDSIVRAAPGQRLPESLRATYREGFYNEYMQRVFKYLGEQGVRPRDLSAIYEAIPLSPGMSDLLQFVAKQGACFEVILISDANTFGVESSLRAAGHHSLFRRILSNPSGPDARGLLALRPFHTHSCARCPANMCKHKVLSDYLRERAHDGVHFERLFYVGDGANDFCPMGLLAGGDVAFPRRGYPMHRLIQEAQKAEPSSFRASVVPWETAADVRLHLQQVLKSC
KCNQ1 inh: inhibitors of human KCNQ1 channel, primary screen, cell-based, thallium flux, high-throughput; Potassium voltage-gated channel subfamily KQT member 1 (Homo sapiens), P51787; CHO-K1 KCNQ1, FluxOR thallium flux fluorescence; hits give high values; B-score at 10 µM; 1.3% of 310,000 active;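 active means compounds whose thallium flux B-score, printed positive for inhibition, exceeds three library SD while starting fluorescence stays within three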;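 further: channel opened by potassium depolarization with thallium stimulus after 20 min compound exposure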
KCNK3 block: human KCNK3 channel inhibitors, primary screen, CHO cells, FluxOR thallium flux, B-score; FluxOR fluorescence; hits give low values; B-score at 10 µM; 0.84% of 340,000 active; AID 602410, 2012;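 active means B-score under library mean minus 4 SD, starting fluorescence ratio at most library mean plus 5 SD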;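 further: more negative B-score means stronger inhibition of thallium flux through KCNK3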
hERG protect: hERG rescue from dofetilide block, primary screen, cell-based, CHO-hERG, FluxOR thallium flux, dofetilide IC70. dofetilide IC70 present. 0.51% of 310,000 active. activation (rescue from dofetilide block), less the hit threshold, % at 10 µM;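 active means activation above the mean of controls blocked by dofetilide plus 5 SD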;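 further: thallium influx through hERG after potassium depolarization seen as dye fluorescence rise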
Numbers stand for hits; 0 = inactive; - = not tested or not shown.

SMILES	KCNQ1 act	KCNK9 block	PHOSPHO1 inh	KCNQ1 inh	KCNK3 block	hERG protect
CCc1nnc(NC(=O)c2ccc(F)c(S(=O)(=O)N3CCCCC3)c2)s1	0	0	-	0	0	0
CCN(CC)c1nc(C)c2c(c1C#N)CC(C)(C)OC2	0	0	0	0	0	0
CC(=O)c1cccc(N(C(=O)c2ccco2)C(C(=O)NC2CCCC2)c2ccncc2)c1 (centres undefined)	0	0	0	0	0	0
CC(=O)Nc1ccc(NC(=O)CSc2ncc(C(=O)Nc3ccccc3)c(=O)n2C)cc1	0	0	-	7	0	0
COC(=O)c1cc2n(n1)CCN(Cc1ccccc1Cl)C2=O	0	0	0	0	0	0
O=c1oc2c3c4c(cc2c(C(F)(F)F)c1CCN1CCOCC1)CCCN4CCC3	0	-7.8	0	7	0	0
Nc1cc(C(=O)c2cccs2)ccc1Cl	0	-6.8	0	0	0	0
COc1ccccc1-n1cc(C(=O)NCC(=O)N2CCN(c3ccccc3)CC2)c2ccccc2c1=O	0	0	63	0	0	0
CC(C)CCn1c(SCc2ccc(Cl)cc2)nc2c1c(=O)[nH]c(=O)n2C	0	0	61	0	0	0
S=c1[nH]c2ccc(Cl)cc2s1	69	0	0	0	0	52.5
CCCN1C=CC(=CC=C(C#N)C#N)C=C1	0	0	0	8	0	0
O=C(N/N=C/c1sc(N2CCOCC2)nc1-c1ccccc1)c1ccc(O)cc1	0	0	0	7	0	0
O=C(C[n+]1cn(C(F)F)c2ccccc21)c1ccc(OC(F)F)cc1	0	0	0	0	0	0
O=C(CCSc1ccccc1)NC(=O)COC(=O)c1ccc(OC(F)F)cc1	0	0	0	0	0	0
Cc1nn(-c2nnc(C)c(=O)[nH]2)c(C)c1SCC(=O)Nc1ccc(C(C)C)cc1	0	0	62	0	0	0
C=CCn1c(=S)[nH]c2scc(-c3ccc(C)o3)c2c1=O	99	0	0	0	0	64
CCCCn1c(N)c(N(Cc2ccccc2OC)C(=O)C(C)Oc2ccc(F)cc2)c(=O)[nH]c1=O (centres undefined)	0	0	-	0	0	0
Cc1cc(C)cc(NC(=S)N(Cc2ccc(Br)cc2)Cc2ccc(C(=O)O)cc2)c1	0	-7.4	0	0	0	0
COc1cccc(NC(=O)CSc2nnc(NC(=O)c3ccco3)s2)c1	0	0	0	0	0	0
COc1ccc(CCn2c(C)cc(C(=O)CSc3nnnn3-c3ccccc3)c2C)cc1	0	0	71	0	0	0
CCN(CC)S(=O)(=O)c1cc(NC(=O)CCc2c(C)noc2C)ccc1C	-	-	-	-	0	-
CN(Cc1ccon1)C(=O)C1CCC(=O)N(CCc2ccc(Cl)cc2)C1 (centres undefined)	0	0	0	0	0	0
Cc1ccc(-c2nn(-c3ccccc3)cc2C2SCC(=O)N2Cc2ccccc2)o1 (centres undefined)	0	0	0	7	0	0
Cc1cccc([N+](=O)[O-])c1C(=O)O	-	-	-	-	0	-
COc1ccc(CC(=O)NCC(=O)NCc2cc(=O)n(C)c(=O)n2C)cc1	0	0	0	0	0	0
SMILES	KCNQ1 act	KCNK9 block	PHOSPHO1 inh	KCNQ1 inh	KCNK3 block	hERG protect
CCn1c(O)c(C=Nc2ccccc2)oc1=S	0	0	102.9	0	0	0
CC(C)Oc1ccc(C(=O)Nc2cccc3cccnc23)cc1	0	-6.77	0	0	0	0
Clc1ccccc1-c1nnc(-c2ccc3c(c2)OCO3)o1	0	-6.9	0	0	0	0
CCOC(=O)c1cc(-c2ccco2)nc2c1c(C)nn2CCC#N	0	0	0	0	0	0
Cc1sc(NC(=O)CN(C)C2CCCCC2)nc1-c1ccc2c(c1)CCN2S(=O)(=O)c1ccccc1	0	0	0	0	-	0
CC(=O)c1c(C)[nH]c(C(=O)Nc2cccc(C(F)(F)F)c2)c1C	7	0	0	0	0	0
O=C(O)/C=C/c1cn(-c2ncc(C(F)(F)F)cc2Cl)c2ccccc12	0	0	0	0	0	0
Cc1nn(C)c(Oc2cccc(Cl)c2)c1C=O	0	0	0	0	0	0
Cc1cc(C)cc(OCC(O)CN2CC(C)OC(C)C2)c1 (centres undefined)	0	0	0	0	0	0
O=C(CN1C(=O)NC2(CCc3ccccc32)C1=O)Nc1cccc(Cl)c1 (centres undefined)	-	-	-	-	0	-
Cc1nnc(SCC(=O)N(C2CCCCC2)C2CCS(=O)(=O)C2)n1N (centres undefined)	0	0	-	0	0	0
CC(C)(C)OC(=O)N1CCN(C(=O)c2[nH]cnc2C(=O)NCC(=O)OCc2ccccc2)CC1	0	0	0	0	0	0
C=C(C)CNC(=S)NN=C1c2ccccc2-c2ccccc21	0	0	0	0	0	22
Cc1cc(C(=O)CSc2ncnc3ccccc23)c(C)n1C1CC1	-	-	-	-	0	-
O=C(Nc1cc(Sc2nc3ccccc3s2)cc([N+](=O)[O-])c1)c1cccc(F)c1F	0	0	0	6	0	0
O=C(Nc1cccnc1)C1(c2ccc(Cl)cc2)CCCC1	0	0	0	0	0	0
O=C(/C=C/c1ccccc1Cl)c1ccccc(=O)c1O	14	0	0	0	0	16.4
Cc1cccc(NC(=O)CSc2nnc([C@@H](N)Cc3ccccc3)o2)c1C	0	0	0	0	0	0
COc1ccc(N(CC(=O)NCc2ccncc2)S(=O)(=O)c2ccc(C)c([N+](=O)[O-])c2)cc1	0	0	0	0	0	0
O=S(=O)(c1ccc2c(c1)OCCO2)N1CCN(c2ncnc3sccc23)CC1	0	0	0	6	0	0
CC1CC2(CCCCC2)N2C(=O)C(=O)c3cccc1c32 (centres undefined)	0	0	0	0	0	0
Cc1ccc(N(C(=O)Cn2nnc(-c3ccccc3F)n2)C(C(=O)NC2CCCC2)c2ccncc2)cc1 (centres undefined)	0	0	0	0	0	0
Cc1ccc(N(Cc2ccccc2)C(=O)c2cccc(S(=O)(=O)N3CC(C)OC(C)C3)c2)cc1 (centres undefined)	0	0	-	0	0	0
CCc1ccc(S(=O)(=O)N2c3ccc(C)cc3C3CN(C)CCC32)cc1 (centres undefined)	-	-	-	-	0	-
